ABCG2 block: human ABCG2 inhibition, ABCB1 as counter-screen. Q9UNQ0. IgMXP3 cells, JC-1 efflux, flow cytometry. inhibition, % at 6.6 µM. actives 0.1% (n = 190,000). AID 1325;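 active means inhibition above 80%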
Target sequence (Q9UNQ0 whole entry, looked up): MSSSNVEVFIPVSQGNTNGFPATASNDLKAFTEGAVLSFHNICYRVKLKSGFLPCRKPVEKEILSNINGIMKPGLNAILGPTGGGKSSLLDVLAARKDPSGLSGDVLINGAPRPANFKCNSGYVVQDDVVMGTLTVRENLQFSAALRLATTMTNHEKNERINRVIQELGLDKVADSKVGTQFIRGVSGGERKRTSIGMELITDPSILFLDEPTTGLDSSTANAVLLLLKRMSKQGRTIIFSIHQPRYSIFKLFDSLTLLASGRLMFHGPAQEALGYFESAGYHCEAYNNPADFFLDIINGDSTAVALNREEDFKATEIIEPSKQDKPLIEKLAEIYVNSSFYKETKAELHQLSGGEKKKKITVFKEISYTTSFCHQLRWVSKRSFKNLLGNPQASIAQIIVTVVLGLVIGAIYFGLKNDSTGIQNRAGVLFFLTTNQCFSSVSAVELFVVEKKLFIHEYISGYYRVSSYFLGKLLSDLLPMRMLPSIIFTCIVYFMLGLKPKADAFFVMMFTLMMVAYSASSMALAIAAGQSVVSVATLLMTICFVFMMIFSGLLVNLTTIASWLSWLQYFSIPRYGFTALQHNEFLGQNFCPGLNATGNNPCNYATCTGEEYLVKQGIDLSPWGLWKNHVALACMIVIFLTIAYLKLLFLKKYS
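System: two drug-resistant human cell lines, ABCG2 and ABCB1; controls: nicardipine high and DMSO low controls; times: 10 min exposure at 25 °C with rotation, no wash; detection: flow cytometry of retained JC-1 fluorescence; read-out basis: percent efflux inhibition, scaled nicardipine 100% to DMSO 0%; doses: one concentration, 6.6 µM final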
MEKK2mut PB1 HTS: signal of MEK5 binding to mutant human MEKK2 PB1 domain; bead flow cytometry, Alexa488-MEK5 binding to MEKK2 mutant; percent response, % at 10 µM; actives 0.35% (n = 290,000); AID 1530; in the data active means percent response above about 24%, passing the limit was not always enough
ABCB1 block: human ABCB1 inhibition, ABCG2 as counter-screen; CCRF-Adr cells, JC-1 efflux, flow cytometry; inhibition, % at 6.6 µM; actives 0.067% (n = 190,000); in the data active means inhibition above about 40%;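 further: higher value means more JC-1 retained so stronger ABCB1 efflux block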
MEKK3 PB1 HTS: modulators (inhibitors or enhancers) of MEK5 binding to human MEKK3 PB1 domain; Q99759; bead-based flow cytometry, Alexa488-MEK5 binding to MEKK3; actives lie on both sides; 0 = blocked by unlabeled MEK5, 100 = vehicle; binding response (% of control), % at 10 µM; actives 1.4% (n = 290,000); AID 1529;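 active means binding response more than 3 SD above or below the average of its plate-row segment, actives on both sides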;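 further: Alexa488 bead fluorescence after subtracting the streptavidin-only scavenger bead signal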
MEKK2wt PB1 HTS: raises or lowers MEK5 binding to wildtype human MEKK2 PB1 domain. binding response (% of control), % at 10 µM. bead flow cytometry, Alexa488-MEK5 binding to MEKK2 WT; actives lie on both sides. actives 1.1% (n = 290,000). Q9Y2U5; in the data active means binding response below about 67% or above about 130%
MEKK2wt confirm: raises or lowers MEK5 binding to wildtype human MEKK2, retest. shares compounds with MEKK3 PB1 HTS. bead flow cytometry, Alexa488-MEK5 binding to MEKK2 WT; actives lie on both sides. binding response (% of control), % at 10 µM. actives 2.4% (n = 5,900). AID 1892; in the data active means binding response below about 16% or above about 210%; inactive means in between
MEKK2mut confirm: signal of MEK5 binding to mutant human MEKK2, retest; bead flow cytometry, Alexa488-MEK5 binding to MEKK2 mutant; percent response, % at 10 µM; shares compounds with MEKK3 PB1 HTS; actives 2% (n = 5,900); in the data active means percent response mostly above about 71%, no sharp cut-off; inactive means mostly below about 38%;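 further: higher means compound restores mutant binding toward wildtype level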
MEKK3 confirm: confirmation of inhibitors of MEK5 binding to human MEKK3. shares compounds with MEKK3 PB1 HTS. bead flow cytometry, Alexa488-MEK5 binding to MEKK3; stronger effect = lower value. binding response (% of control), % at 10 µM. actives 1.8% (n = 5,900). AID 1894;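 active means binding response below 72% of control, or above a set upper limit, though filed actives all read lower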
Of the large screens only hits and unclear results are named; the others gave an inactive call (follow-up assays come after a bar, where shown); [ ] = another dose, or the depositor's remark. In the library only some 2.3% were active in any assay of this set; here they are far more common.

CCOC(=O)c1cc(NC(=O)c2ccco2)ccc1N1CCOCC1	MEKK3 PB1 HTS 27[inhibitor], MEKK2wt PB1 HTS 35[inhibitor] | MEKK2wt confirm inactive | MEKK2mut confirm inactive | MEKK3 confirm inactive
N#Cc1nc(-c2cccc3ccccc23)oc1NCCN1CCCCC1	MEKK2wt PB1 HTS 159.0 | MEKK2wt confirm inactive | MEKK2mut confirm inactive | MEKK3 confirm inactive
C=CCNC(=S)Nc1ccccc1-c1nnc2n1CCCCC2	none (no result: ABCG2 block, ABCB1 block)
CO/N=C/NC(=O)c1c(OC)ccnc1Oc1ccccc1	none
O=C(CSc1nc2ccccc2c(=O)n1-c1ccccc1)N/N=C/C=C/c1ccccc1[N+](=O)[O-]	none
C#CCOCCOCCOCCNc1nc(N2CCN(C(=O)[C@H](Cc3ccc(O)cc3)n3cc([C@@H](N)C(C)CC)nn3)CC2)nc(N2CCN(C(=O)[C@H](Cc3cc4ccccc4[nH]3)n3cc([C@@H](N)Cc4ccc(O)cc4)nn3)CC2)n1 (some centres not stated)	MEKK2wt PB1 HTS 169 (no result: ABCG2 block, ABCB1 block) | MEKK2wt confirm 241 | MEKK2mut confirm 125 | MEKK3 confirm inactive
O=S(=O)(/C=C/c1ccccc1)c1ccccc1	MEKK3 PB1 HTS 126.0 | MEKK2wt confirm inactive | MEKK2mut confirm inactive | MEKK3 confirm inactive
CC(=O)OCC1=C(C(=O)O)N2C(=O)C(NC(=O)C(C)Cn3nc(C)c(Cl)c3C)C2SC1 (configuration not stated)	none
CC(C)C(=O)Nc1nnc(SCC(=O)NC2CC2)s1	MEKK3 PB1 HTS 7.0[inhibitor], MEKK2wt PB1 HTS 11[inhibitor] | MEKK2wt confirm inactive | MEKK2mut confirm inactive | MEKK3 confirm inactive
CCCCC1(Cc2ccc(OC)c([N+](=O)[O-])c2)C(=O)N(c2ccccc2)N(c2ccccc2)C1=O	none
Cc1cc(C)cc(N(C(=O)c2csnn2)C(C(=O)NC2CCCC2)c2cccnc2)c1 (configuration not stated)	none (no result: ABCG2 block, ABCB1 block)
COc1ccc([N+](=O)[O-])cc1NC(=O)CSc1nncn1-c1ccccc1	MEKK2mut PB1 HTS 55 | MEKK2wt confirm inactive | MEKK2mut confirm inactive | MEKK3 confirm inactive
CCOC(=O)c1cc(C(=O)NC(C)c2ccccc2)c(=O)[nH]c1C (configuration not stated)	none (no result: ABCG2 block, ABCB1 block)
COc1ccccc1C(=O)Nc1cccc(SC)c1	none
CC(C)CN1CCNC(=O)C1CC(=O)NCc1cnn(-c2cccc(F)c2)c1 (configuration not stated)	MEKK2wt PB1 HTS 138 | MEKK2wt confirm inactive | MEKK2mut confirm inactive | MEKK3 confirm inactive
COC(=O)N1C(=O)[C@](c2ccccc2)(C2CCCC2)N1C(=O)OC	MEKK2mut PB1 HTS 30 (no result: ABCG2 block, ABCB1 block) | MEKK2wt confirm inactive | MEKK2mut confirm inactive | MEKK3 confirm inactive
CCS(=O)(=O)N1N=C(c2cccs2)CC1c1cc2cc(C)ccc2nc1Cl (configuration not stated)	MEKK2wt PB1 HTS -9.0[inhibitor] (no result: ABCG2 block, ABCB1 block) | MEKK2wt confirm inactive | MEKK2mut confirm inactive | MEKK3 confirm inactive
CS(=O)(=O)N1N=C(c2cccs2)CC1c1ccccc1O (configuration not stated)	MEKK2wt PB1 HTS 0.0[inhibitor] | MEKK2wt confirm inactive | MEKK2mut confirm inactive | MEKK3 confirm inactive
CCCc1nnc(SCC(=O)NC2CCCC2)n1CCOC	none (no result: ABCG2 block, ABCB1 block)
Cc1ccc(Cn2c(=N)n(CC(O)COc3ccccc3)c3ccccc32)cc1 (configuration not stated)	MEKK2wt PB1 HTS 134 | MEKK2wt confirm inactive | MEKK2mut confirm inactive | MEKK3 confirm inactive
O=C(O)c1ccc(Oc2ccc(C(F)(F)F)cn2)cc1	none
N#Cc1cccn1-c1nccc(-c2cccs2)n1	MEKK3 PB1 HTS 149 | MEKK2wt confirm inactive | MEKK2mut confirm inactive | MEKK3 confirm inactive
COc1ccc(CCNC(=O)CSc2nc(O)cc(=O)[nH]2)cc1OC	MEKK3 PB1 HTS 134 (no result: ABCG2 block, ABCB1 block) | MEKK2wt confirm inactive | MEKK2mut confirm inactive | MEKK3 confirm inactive
Cc1ccc(N/C=C2\C(=O)N(c3ccc(F)cc3F)C(c3cccnc3)S2(=O)=O)cc1 (configuration not stated)	MEKK3 PB1 HTS 131.0 (no result: ABCG2 block, ABCB1 block) | MEKK2wt confirm inactive | MEKK2mut confirm inactive | MEKK3 confirm inactive
Cc1cccc(/C=C/C(=O)c2ccc(N3CCOCC3)cc2)c1	MEKK2mut PB1 HTS 86 (no result: ABCG2 block, MEKK2wt PB1 HTS) | MEKK2wt confirm inactive | MEKK2mut confirm inactive | MEKK3 confirm inactive
Cc1ccc(S(=O)(=O)Nc2ccc(-c3nc4ccc(C)cc4s3)cc2)cc1	MEKK3 PB1 HTS 151 | MEKK2wt confirm inactive | MEKK2mut confirm inactive | MEKK3 confirm inactive
CC(C)Oc1cccc(C(=O)C2CCCN(Cc3cccn3-c3ccccn3)C2)c1 (configuration not stated)	MEKK2wt PB1 HTS 174.0 | MEKK2wt confirm inactive | MEKK2mut confirm inactive | MEKK3 confirm inactive
CC1CCN(C(=O)c2cc(S(=O)(=O)N3CCCCC3)c[nH]2)CC1	none (no result: ABCG2 block, ABCB1 block)
COc1ccccc1-c1cc(C(F)(F)F)n2ncc(C(=O)N3CCc4ccccc4C3)c2n1	none (no result: ABCG2 block, ABCB1 block)
O=C(COC(=O)C1(c2cccc(F)c2)CCCC1)NCc1cccs1	none
CN(CC(=O)Nc1ccccc1Br)C(=O)c1cccnc1Nc1cccc(C(F)(F)F)c1	none (no result: ABCG2 block, ABCB1 block)
Cc1ccc(C(=O)N/C(=C\c2cccs2)C(=O)NCCc2c[nH]c3ccccc23)cc1	MEKK3 PB1 HTS 129 | MEKK2wt confirm inactive | MEKK2mut confirm inactive | MEKK3 confirm inactive
CCC(C)NC(=O)Cc1cn(C)c2ccccc12 (configuration not stated)	MEKK3 PB1 HTS 3.0[inhibitor], MEKK2wt PB1 HTS 3.0[inhibitor] | MEKK2wt confirm inactive | MEKK2mut confirm inactive | MEKK3 confirm inactive
Cc1cc(C)cc(NC(=S)NCc2cccnc2)c1	MEKK3 PB1 HTS 142.0 | MEKK2wt confirm inactive | MEKK2mut confirm inactive | MEKK3 confirm inactive
CN1C(C(=O)NCc2ccco2)=CC(c2ccc(F)cc2)=NS1(=O)=O	none (no result: ABCG2 block, ABCB1 block)
Cn1nc(-c2ccc(Cl)cc2)c2cc(C(=O)NCCN3CCOCC3)sc21	MEKK2wt PB1 HTS 136 | MEKK2wt confirm inactive | MEKK2mut confirm inactive | MEKK3 confirm inactive
CC(C)(C)Nc1nc(Oc2ccc(=O)[nH]n2)nc(N2CCOCC2)n1	MEKK3 PB1 HTS 75[inhibitor] | MEKK2wt confirm inactive | MEKK2mut confirm inactive | MEKK3 confirm inactive

Screening data: PubChem BioAssay, NMMLSC
